The values that follow come from ChEMBL document CHEMBL1144844, “Synthesis and characterization of 5,6,7,8-tetrahydroquinoline C5a receptor antagonists” (Bioorg Med Chem Lett, 2008).

The target of data set [1] is T1, C5a anaphylatoxin chemotactic receptor 1 (Homo sapiens, UniProt P21730).
T1 sequence (P21730 whole entry): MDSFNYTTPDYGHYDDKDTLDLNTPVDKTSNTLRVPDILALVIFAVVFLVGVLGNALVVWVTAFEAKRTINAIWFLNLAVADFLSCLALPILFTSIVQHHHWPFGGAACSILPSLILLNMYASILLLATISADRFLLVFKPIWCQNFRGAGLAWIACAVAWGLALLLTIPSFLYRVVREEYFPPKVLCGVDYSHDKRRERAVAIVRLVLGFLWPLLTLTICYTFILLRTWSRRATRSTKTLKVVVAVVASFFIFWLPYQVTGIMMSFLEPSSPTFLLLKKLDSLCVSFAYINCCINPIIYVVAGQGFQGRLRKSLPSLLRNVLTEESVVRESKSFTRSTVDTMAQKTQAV
The data set can be described thus: Antagonist activity at human C5a receptor in U937 cells assessed as inhibition of anaphylatoxin-induced intracellular calcium mobilization. In kind it is functional, cell-based, U-937. (A change in cytosolic calcium serves as a functional read-out for many receptors and channels.)

A short description of data set [2]: Metabolic stability in human liver microsomes. In kind it is ADME, Microsome. For orientation: Liver microsomes are a subcellular fraction often used to study metabolism.
Data set [3] is described as follows: Metabolic stability in human liver microsomes after 10 mins. The note with it: read-out: Stability. The class given is ADME, Microsome.
A short description of data set [4]: Cmax in rat at 10 mg/kg, po. The arrangement: dose 10 mg/kg, route oral. The note with it: in vivo. In kind it is ADME, organism-based. The method in brief: (§1)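 Rat pharmacokinetics with single doses: oral at 10 mg/kg and intravenous at 2 mg/kg, n = 4. Cmax and half-life were taken from the oral arm, and bioavailability from comparison of the oral and intravenous exposures.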

Data set [5] is described as follows: Half life in rat at 10 mg/kg, po. In kind it is ADME, organism-based. Details: dose 10 mg/kg, route oral. The conditions noted are these: in vivo. The method in brief:
as §1

Data set [6] is described as follows: Oral bioavailability in rat at 10 mg/kg. The class given is ADME, organism-based. The note with it: in vivo. The method in brief: as §1
Data set [7] is described as follows: Clearance in rat at 2 mg/kg, iv. The conditions noted are these: in vivo.
Data set [8] concerns the target T1, C5a anaphylatoxin chemotactic receptor 1. The data set can be described thus: Displacement of [125I]C5a from human C5a receptor in U937 cells. The class given is cell-based, U-937.

For `CCc1cccc(CC)c1-c1cc(CC)c2c(n1)CCCC2N(C)Cc1cccc2ccccc12` (stereo unspecified), in data set [1], the IC50 was more than 10000 nM.

For `CCc1cccc(CC)c1-c1cc(OC)c2c(n1)CCCC2N(CC)c1cccc2ccccc12` (stereo in doubt; 27), the half-life in data set [2] was 0.9 h; in data set [5], 1.8 h. Moreover, the remaining at 10 min in data set [3] turned out to be 88%. Besides, the Cmax in data set [4] stood at 1300 nM. Also, in data set [6], the bioavailability was 59%. In data set [7], this compound registered a clearance of 31 mL/min/kg.

As for `CCc1cccc(CC)c1-c1cc(OC)c2c(n1)CCCC2N(C)c1cccc2c(OC)cccc12` (stereo unspecified), the IC50 in data set [1] is more than 10000 nM.

Take `CCc1cccc(CC)c1-c1cc(OC)c2c(n1)CCCC2N(C)c1cccc2cc(OC)ccc12` (stereo unspecified): the IC50 in data set [1] came to 180 nM.

Regarding `CCc1cccc(CC)c1-c1cc(OC)c2c(n1)CCCC2N[C@@H]1CCCc2ccccc21` (stereo in doubt; 40), in data set [1], the 50% inhibitory concentration (IC50) came out at 1900 nM.

`CCc1cccc(CC)c1-c1cc(OC)c2c(n1)CCCC2N(CCO)c1cccc2ccccc12` (stereo unspecified): in data set [1], the IC50 amounted to 190 nM. This compound returned a Ki in data set [8] of 180 nM.

Turning to `CCc1cccc(CC)c1-c1cc(OC)c2c(n1)CCCC2N(CC)c1cccc2c1CCCC2` (stereo unspecified), the IC50 in data set [1] came out at 220 nM.

As to `CCN(c1cccc2ccccc12)C1CCCc2nc(-c3ccccc3-c3ccccc3)cc(OC)c21` (stereo unspecified), the IC50 in data set [1] was more than 10000 nM.

Consider `CCN(c1cccc2ccccc12)C1CCCc2nc(-c3ccc4c(c3)OCO4)cc(OC)c21` (stereo unspecified), for which, in data set [1], the IC50 was more than 10000 nM.

For `CCc1cccc(CC)c1-c1cc(OC)c2c(n1)CCCC2N1CCc2c(cccc2C(F)(F)F)C1` (stereo unspecified), the IC50 in data set [1] was more than 10000 nM.

As to `CCc1cccc(CC)c1-c1cc(CC)c2c(n1)CCCC2N(CC)Cc1ccccc1` (stereo unspecified), the IC50 in data set [1] was more than 10000 nM.

Consider `CCc1cccc(CC)c1-c1cc(OC)c2c(n1)CCCC2N1CCc2cccc(C(F)(F)F)c2C1` (stereo unspecified), for which the IC50 in data set [1] came out at 270 nM.

With `CCN(c1cccc2ccccc12)C1CCCc2nc(-c3c(OC)cccc3OC)cc(OC)c21` (stereo unspecified), in data set [1], the IC50 came to 1800 nM. In data set [8], the Ki is 1200 nM.

On to `CCNC1CCCc2nc(-c3c(CC)cccc3CC)cc(OC)c21` (stereo unspecified), for which the half-inhibitory concentration (IC50) in data set [1] was more than 10000 nM.

Regarding `CCc1cccc(CC)c1-c1cc(Cl)c2c(n1)CCCC2N(CC)c1cccc2ccccc12` (stereo unspecified), in data set [1], the IC50 is 2000 nM.

On to `CCc1cccc(CC)c1-c1cc(OC)c2c(n1)CCCC2N[C@H]1CCCc2ccccc21` (stereo in doubt; 39), for which the IC50 in data set [1] is 5500 nM.

Regarding `CCN(c1cccc2ccccc12)C1CCCc2nc(-c3ccccc3)cc(OC)c21` (stereo unspecified), the IC50 in data set [1] is more than 10000 nM.

For `CCN(c1cccc2ccccc12)C1CCCc2nc(-c3c(C)cccc3C)cc(OC)c21` (stereo unspecified), in data set [1], the IC50 is 130 nM.

On to `CCc1cccc(CC)c1-c1cc(OC)c2c(n1)CCCC2N1CCc2ccc(OC)cc2C1` (stereo unspecified), for which the IC50 in data set [1] is more than 10000 nM.

With `CCc1cccc(CC)c1-c1cc(OC)c2c(n1)CCCC2N[C@H]1CCCc2ccccc21` (stereo in doubt; 38), in data set [1], the 50% inhibitory concentration (IC50) was 820 nM.

Take `CCN(c1cccc2ccccc12)C1CCCc2nc(-c3ccccc3C(C)C)cc(OC)c21` (stereo unspecified): the IC50 in data set [1] turned out to be 1700 nM.

For `CCc1cccc(CC)c1-c1cc(OC)c2c(n1)CCCC2N(C)c1cccc2ccccc12` (stereo unspecified), the 50% inhibitory concentration (IC50) in data set [1] was 170 nM.

On to `CCN(c1cccc2ccccc12)C1CCCc2nc(-c3cccnc3)cc(OC)c21` (stereo unspecified), for which the IC50 in data set [1] is more than 10000 nM.

Regarding `CCc1cccc(CC)c1-c1cc(OC)c2c(n1)CCCC2N1CCc2ccccc2C1` (stereo unspecified), the concentration for half-maximal inhibition (IC50) in data set [1] was found to be 1100 nM.

In the case of `CCN(c1cccc2ccccc12)C1CCCc2nc(-c3ccsc3)cc(OC)c21` (stereo unspecified), in data set [1], the IC50 was more than 10000 nM.

Turning to `CCc1cccc(CC)c1-c1cc(OC)c2c(n1)CCCC2Nc1cccc2ccccc12` (stereo unspecified), the half-maximal inhibitory concentration (IC50) in data set [1] was more than 10000 nM.

Take `CCc1ccccc1-c1cc(OC)c2c(n1)CCCC2N(CC)c1cccc2ccccc12` (stereo unspecified): in data set [1], the IC50 came out at 650 nM.

As to `CCc1cccc(CC)c1-c1cc(OC)c2c(n1)CCCC2N1CCc2cc(OC)c(OC)cc2C1` (stereo unspecified), the IC50 in data set [1] was more than 10000 nM.

As for `CCN(c1cccc2ccccc12)C1CCCc2nc(Cl)cc(OC)c21` (stereo unspecified), the IC50 in data set [1] was more than 10000 nM.

Take `CCc1cccc(CC)c1-c1cc(OC)c2c(n1)CCCC2N[C@@H]1CCCc2ccccc21` (stereo in doubt; 41): the IC50 in data set [1] came to 8100 nM.

Turning to `CCc1cccc(CC)c1-c1cc(OC)c2c(n1)CCCC2N(C)c1c(C)ccc2ccccc12` (stereo unspecified), the IC50 in data set [1] is 1500 nM.

Turning to `CCc1cccc(CC)c1-c1cc(OC)c2c(n1)CCCC2N1CCc2ccc(C(F)(F)F)cc2C1` (stereo unspecified), the IC50 in data set [1] is more than 10000 nM.

Turning to `CCc1cccc(CC)c1-c1cc(OC)c2c(n1)CCCC2N(C)c1ccc2ccccc2c1` (stereo unspecified), the IC50 in data set [1] is more than 10000 nM.

Consider `CCc1cccc(CC)c1-c1ccc2c(n1)CCCC2N(CC)c1cccc2ccccc12` (stereo unspecified), for which, in data set [1], the IC50 was more than 10000 nM.

The IC50 is the concentration at which inhibition is half-maximal. What is called half-life is the time needed for the level to fall by half in the phase considered. Low readings indicate fast loss, high ones slow loss. In general, Cmax refers to the maximum level reached in the sampled fluid or tissue. For orientation: bioavailability means dose-corrected exposure relative to a reference, in per cent. The low end stands for little systemic uptake, the high end for much systemic uptake. As a reminder, the clearance is the volume of plasma or blood freed of the substance per unit of time. Read a low clearance as a low capacity for elimination. The term Ki denotes the dissociation constant of the complex between target and ligand, obtained from inhibition or displacement. The low end stands for a stronger hold on the target, the high end for a looser hold on the target.
